Experimental data: ChEMBL document CHEMBL3425411, “Synthesis of β-Carboline-Based N-Heterocyclic Carbenes and Their Antiproliferative and Antimetastatic Activities against Human Breast Cancer Cells” (J Med Chem, 2015)

Columns and labels:
Type in all cases: functional, cell-based
[1] = Cytotoxicity against human H1299 cells assessed as growth inhibition after 24 to 72 hrs by MTT assay; conditions: NCI-H1299
Method in brief: (§1)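 About 5000 cells/well were grown 24 h in RPMI-1640 with 10% FBS, then given fresh medium with compound at various concentrations (from 10 mM DMSO stocks) for 24, 48 and 72 h. MTT (5 mg/mL stock) was added for 2 h and formazan dissolved in DMSO. Absorbance was read at 595 nm and expressed as percent proliferation versus DMSO control.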

MDA-MB-468 = assay: Cytotoxicity against human MDA-MB-468 cells assessed as growth inhibition after 24 to 72 hrs by MTT assay; method in brief: as §1
MCF7 = assay: Cytotoxicity against human MCF7 cells assessed as growth inhibition after 24 to 72 hrs by MTT assay; method in brief: as §1
MDA-MB-231 = assay: Cytotoxicity against human MDA-MB-231 cells assessed as growth inhibition after 24 to 72 hrs by MTT assay; method in brief: as §1

Row | SMILES | IC50 [1] | IC50 (MDA-MB-468) | IC50 (MCF7) | IC50 (MDA-MB-231)
1 | COC(=O)c1cc2c3ccccc3[nH]c2c2cn(-c3ccccc3I)c[n+]12 | 6.46 µM | 8.02 µM | 5.96 µM | 7.8 µM
2 | COC(=O)c1cc2c3ccccc3[nH]c2c2cn(C34CC5CC(CC(C5)C3)C4)c[n+]12 | > 30 µM | > 30 µM | > 30 µM | > 30 µM
3 | COC(=O)c1cc2c3ccccc3[nH]c2c2cn(-c3cccc(C(F)(F)F)c3)c[n+]12 | 10.9 µM | 10.5 µM | > 30 µM | 14.6 µM
4 | COC(=O)c1cc2c3ccccc3[nH]c2c2cn(Cc3ccc(F)cc3)c[n+]12 | > 30 µM | > 30 µM | > 30 µM | 12.8 µM
5 | COC(=O)c1cc2c3ccccc3[nH]c2c2cn(-c3ccc(C)cc3Cl)c[n+]12 | > 30 µM | > 30 µM | > 30 µM | 14 µM
6 | COC(=O)c1cc2c3ccccc3n(Cc3cc(OC)c(OC)c(OC)c3)c2c2cn(-c3ccc(Cl)cc3)c[n+]12 | > 30 µM | > 30 µM | > 30 µM | > 30 µM
7 | C=CCn1cc2c3[nH]c4ccccc4c3cc(C(=O)OC)[n+]2c1 | > 30 µM | > 30 µM | > 30 µM | 23 µM
8 | COC(=O)c1cc2c3ccccc3[nH]c2c2cn(-c3ccc(Cl)cc3C)c[n+]12 | > 30 µM | 20.2 µM | > 30 µM | 23.4 µM
9 | COC(=O)c1cc2c3ccccc3[nH]c2c2cn(-c3ccccc3)c[n+]12 | 8.87 µM | 5.82 µM | > 30 µM | > 30 µM
10 | COC(=O)c1cc2c3ccccc3[nH]c2c2cn(-c3ccc(Cl)cc3)c[n+]12 | 15.4 µM | 10.2 µM | 25.7 µM | 9.38 µM
11 | COC(=O)c1cc2c3ccccc3[nH]c2c2cn(-c3ccc(OC)c(OC)c3)c[n+]12 | 16.4 µM | 11.5 µM | > 30 µM | 29.9 µM
12 | COC(=O)c1cc2c3ccccc3[nH]c2c2cn(Cc3ccccc3)c[n+]12 | 23.7 µM | > 9.27 µM | 6.26 µM | 11.8 µM
13 | COC(=O)c1cc2c3ccccc3[nH]c2c2cn(-c3ccc(F)cc3Br)c[n+]12 | 16.4 µM | 9.51 µM | 13.3 µM | 10.8 µM
14 | COC(=O)c1cc2c3ccccc3[nH]c2c2cn(C3CC3)c[n+]12 | > 30 µM | > 30 µM | > 30 µM | > 30 µM
15 | COC(=O)c1cc2c3ccccc3[nH]c2c2cn(-c3ccccc3Br)c[n+]12 | > 30 µM | 11 µM | > 30 µM | 20.7 µM
16 | COC(=O)c1cc2c3ccccc3[nH]c2c2cn(CCc3ccccc3)c[n+]12 | > 30 µM | > 30 µM | > 30 µM | > 30 µM
17 | CCN(CC)CCn1cc2c3[nH]c4ccccc4c3cc(C(=O)OC)[n+]2c1 | > 30 µM | > 30 µM | > 30 µM | > 30 µM
18 | COC(=O)c1cc2c3ccccc3[nH]c2c2cn(-c3cccc(Br)c3)c[n+]12 | 26.9 µM | 15.1 µM | > 30 µM | 17.9 µM
19 | COC(=O)c1cc2c3ccccc3[nH]c2c2cn(C3CCCCC3)c[n+]12 | > 30 µM | 18.2 µM | > 30 µM | > 30 µM
20 | COC(=O)c1cc2c3ccccc3[nH]c2c2cn(Cc3ccc(C)cc3)c[n+]12 | > 30 µM | > 30 µM | > 30 µM | 11.2 µM
